# Test results from ChEMBL document CHEMBL1129786, “Ryanodine action at calcium release channels. 1. importance of hydroxyl substituents” (J Med Chem, 1996).
# Organism: Rattus norvegicus
# Test: Inhibition of rat ventricular muscle strip contractility.
# Format: functional
# Conditions: Muscle tissue
# Method in brief: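 Rat right ventricular muscle strips were held in water-jacketed baths of Krebs-Henseleit solution at 30 °C, aerated with O2-CO2 (95:5), at 0.5 g resting tension. Contraction was evoked by electrical stimulation and recorded on a polygraph. IC50 was taken from inhibition of contraction, using three to five experiments.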
row,SMILES,IC50 [nM]
1,CC1CCC2(O)C3(C)CC4(O)OC2(C1O)C1(O)C3(O)C(OC(=O)c2ccc[nH]2)C(O)(C(C)C)C41C (centres undefined),34

# Organism: Rattus norvegicus
# Test: Potency relative to ryanodine inhibiting rat ventricular muscle strip contractility.
# Format: functional, Muscle tissue
# Conditions: not given
# Method in brief: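 Right ventricular muscle strips from rat suspended in Krebs-Henseleit solution at 30 °C, aerated O2-CO2 95:5; resting tension 0.5 g. Contraction evoked by electrical stimulation was recorded and its inhibition measured. IC50 values are expressed relative to ryanodine; three to five experiments.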
row,SMILES,Potency
1,CONC12C(OC(=O)c3ccc[nH]3)C(O)(C(C)C)C3(C)C1C14OC3(O)CC2(C)C1(O)CCC(C)C4O (centres undefined),<1.1
2,C=C1CCC23OB(O)OC45C(OC(=O)c6ccc[nH]6)C(O)(C(C)C)C6(C)C(O)(CC24C)OC3(C1O)C56O (centres undefined),28
3,C=C1CCC2(O)C3(C)CC4(O)OC25C1OP(=O)(NC)OC51C3(O)C(OC(=O)c2ccc[nH]2)C(O)(C(C)C)C41C (centres undefined),<3.5
4,CC1CCC2(O)C3(C)CC4(O)OC2(C1O)C1(O)C3(O)C(OC(=O)c2ccc[nH]2)C(O)(C(C)C)C41C (centres undefined),100
5,CC1CCC2(O)C3(OC4(O)CC2(C)C2(NO)C(OC(=O)c5ccc[nH]5)C(O)(C(C)C)C4(C)C23)C1O (centres undefined),4.9
6,C=C1CCC2(O)C3(C)CC4(O)OC2(C1O)C1(O)C3(O)C(OC(=O)c2cccn2C)C(O)(C(C)C)C41C (centres undefined),100
7,CC1CCC2(O)C3(C)CC4(O)OC2(C1O)C1(O)C3(O)C(OC(=O)c2ccc[nH]2)C2(OC2(C)C)C41C (stereo in doubt; 25),24
8,CC1CCC2(O)C3(OC4(O)CC2(C)C2(O)C(OC(=O)c5ccc[nH]5)C(O)(C(C)C)C4(C)C23)C1O (centres undefined),64
9,C=C1CCC23OB(CC)OC45C(OC(=O)c6ccc[nH]6)C(=C(C)C)C6(C)C(O)(CC24C)OC3(C1O)C65O (centres undefined),26
10,C=C1CCC23OB(c4ccsc4)OC45C(OC(=O)c6ccc[nH]6)C(O)(C(C)C)C6(C)C(O)(CC24C)OC3(C1O)C56O (centres undefined),52
11,C=C1CCC23OB(C)OC45C(OC(=O)c6ccc[nH]6)C(O)(C(C)C)C6(C)C(O)(CC24C)OC3(C1O)C56O (centres undefined),100
12,CC1CCC2(O)C3(C)CC4(O)OC2(C1O)C1(O)C3(O)C(OC(=O)c2ccc[nH]2)C(O)(C(C)(C)O)C41C (centres undefined),26
13,CC1CCC2(O)C3(C)CC4(O)OC2(C1O)C1(O)C3(O)C(OC(=O)c2ccc[nH]2)C2(OC2(C)C)C41C (stereo in doubt; 26),3.4
